Results from different studies.
Compare with care: the assays were run in different laboratories.
Target: Cannabinoid receptor 2 (CNR2, Homo sapiens, UniProt P34972)
Read-out: ligand displacement
Method: radioligand

NC(=O)[C@@H]1CC(F)(F)CN1C(=O)c1ccc(N2CC(F)(F)C2)c(OCC2CC2)n1 — Ki (cell membranes): 40 nM
CCCCCc1cc(O)c2c(c1)OC(C)(C)c1cc(O)c(C)cc1-2 — Ki (cell membranes): 11 nM
CC1(C)C(C(=O)c2cn(CCCCCF)c3ccccc23)C1(C)C — Ki (cell membranes): 2.13 nM
CCCCCc1cc2c(c(O)c1C(=O)O)C1C=C(C)CCC1C(C)(C)O2 (stereo not drawn) — Ki (cell membranes): 1650 nM
C=CCC(CC)(NC(=O)c1ccc(C2CC2)c(Cc2ccc(F)cc2)n1)C(=O)OCC (stereo not drawn) — Ki (cell membranes): 0.8 nM
Cc1c(C(=O)Nc2ccc(F)nc2)nc(-c2ccc(Cl)cc2Cl)n1-c1ccc(OS(=O)(=O)CCC(F)(F)F)cc1 — Ki (cell membranes): 1.4 nM
CCOC(=O)C(CC)(CCCSCCOCCOCCOCCOCCNC(=O)OC(C)(C)C)NC(=O)c1ccc(C2CC2)c(Cc2ccc(F)cc2)n1 (stereo not drawn) — Ki (cell membranes): 140 nM
CCCc1cc(O)c2c(c1)OC(C)(C)[C@@H]1CCC(C)=C[C@@H]21 — Ki (cell membranes): 105 nM
CC/C(=C(\c1ccc(O)cc1)c1ccc(OCCN(C)C)cc1)c1ccccc1 — Ki (cell membranes): 900 nM
CCOC(=O)[C@](CC)(CCC[S+]([O-])CCOCCOCCNC(=O)OC(C)(C)C)NC(=O)c1ccc(C2CC2)c(Cc2ccc(F)cc2)n1 (stereo partly drawn) — Ki (cell membranes): 29 nM
CCCc1cc(O)c2c(c1)OC(C)(C)c1ccc(C)cc1-2 — Ki (cell membranes): 4780 nM
Cc1c(C(=O)Nc2ccc(C(F)(F)F)cn2)nc(-c2ccc(Cl)cc2Cl)n1-c1ccc(OS(=O)(=O)CCC(F)(F)F)cc1 — Ki (cell membranes): 4.9 nM
CCOC(=O)[C@H](CSC)NC(=O)c1ccc(C2CC2)c(Cc2ccc(F)cc2)n1 — Ki (cell membranes): 3.2 nM
Cc1nc([C@@](C)(CC2CC2)NC(=O)c2cc(OCC(F)(F)F)c(C3CC3)cn2)no1 — Ki (cell membranes): 76 nM
CCCCCn1c2ccccc2c2cc(C(=O)N3CCN(CC(=O)NC(C)(C)C)CC3)ccc21 — Ki: 2000 nM
